Measured values as given in ChEMBL document CHEMBL4020823, “Highly Selective, Potent, and Oral mTOR Inhibitor for Treatment of Cancer as Autophagy Inducer” (J Med Chem, 2018).
pIC50: −log10 of the molar value. Active and inactive are the calls of the source. The rule behind the calls is not given here.

How the values were obtained:
Homo sapiens [1] = organism: Homo sapiens; test: Inhibition of mTORC1 in human T47D cells assessed as reduction in 4E-BP1 phosphorylation at Ser65 residues at 0.25 to 0.5 uM by Western blot analysis; assay type: cell-based
In short: (§1)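 Cells treated with the indicated concentrations, then whole-cell lysates immunoblotted. mTORC1 activity read as S6 and 4E-BP1 phosphorylation; mTORC2 activity read as AKT Ser473 phosphorylation. Blocking in 5% skim milk, primary antibodies at 4 °C overnight, peroxidase-conjugated secondary, ECL detection.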

T47D [2] = test: Antitumor activity against human T47D cells xenografted in BALB/c nude mouse assessed as decrease in tumor growth at 15 mg/kg, po administered via gavage after 3 weeks relative to control; assay type: functional; conditions: 504 h, read-out: TGI
HeLa [3] = test: Induction of autophagy in human HeLa cells assessed as increase in LC3-2 puncta level after 48 hrs by immunofluorescence staining based microscopic analysis; assay type: functional, cell-based
In short: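 Cells were grown on glass coverslips and exposed to inhibitor for 48 h. They were fixed in 4% paraformaldehyde, permeabilized with 0.15% Triton X-100 and blocked in 4% BSA/PBS for 1 h. Anti-LC3B was applied overnight at 1:200, followed by FITC secondary and DAPI nuclear stain. LC3B-II puncta were counted by fluorescence microscopy.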

[4] = target: Serine-protein kinase ATM (Homo sapiens, UniProt Q13315); test: Inhibition of full length recombinant human ATM
Chain of Serine-protein kinase ATM (Q13315 whole entry): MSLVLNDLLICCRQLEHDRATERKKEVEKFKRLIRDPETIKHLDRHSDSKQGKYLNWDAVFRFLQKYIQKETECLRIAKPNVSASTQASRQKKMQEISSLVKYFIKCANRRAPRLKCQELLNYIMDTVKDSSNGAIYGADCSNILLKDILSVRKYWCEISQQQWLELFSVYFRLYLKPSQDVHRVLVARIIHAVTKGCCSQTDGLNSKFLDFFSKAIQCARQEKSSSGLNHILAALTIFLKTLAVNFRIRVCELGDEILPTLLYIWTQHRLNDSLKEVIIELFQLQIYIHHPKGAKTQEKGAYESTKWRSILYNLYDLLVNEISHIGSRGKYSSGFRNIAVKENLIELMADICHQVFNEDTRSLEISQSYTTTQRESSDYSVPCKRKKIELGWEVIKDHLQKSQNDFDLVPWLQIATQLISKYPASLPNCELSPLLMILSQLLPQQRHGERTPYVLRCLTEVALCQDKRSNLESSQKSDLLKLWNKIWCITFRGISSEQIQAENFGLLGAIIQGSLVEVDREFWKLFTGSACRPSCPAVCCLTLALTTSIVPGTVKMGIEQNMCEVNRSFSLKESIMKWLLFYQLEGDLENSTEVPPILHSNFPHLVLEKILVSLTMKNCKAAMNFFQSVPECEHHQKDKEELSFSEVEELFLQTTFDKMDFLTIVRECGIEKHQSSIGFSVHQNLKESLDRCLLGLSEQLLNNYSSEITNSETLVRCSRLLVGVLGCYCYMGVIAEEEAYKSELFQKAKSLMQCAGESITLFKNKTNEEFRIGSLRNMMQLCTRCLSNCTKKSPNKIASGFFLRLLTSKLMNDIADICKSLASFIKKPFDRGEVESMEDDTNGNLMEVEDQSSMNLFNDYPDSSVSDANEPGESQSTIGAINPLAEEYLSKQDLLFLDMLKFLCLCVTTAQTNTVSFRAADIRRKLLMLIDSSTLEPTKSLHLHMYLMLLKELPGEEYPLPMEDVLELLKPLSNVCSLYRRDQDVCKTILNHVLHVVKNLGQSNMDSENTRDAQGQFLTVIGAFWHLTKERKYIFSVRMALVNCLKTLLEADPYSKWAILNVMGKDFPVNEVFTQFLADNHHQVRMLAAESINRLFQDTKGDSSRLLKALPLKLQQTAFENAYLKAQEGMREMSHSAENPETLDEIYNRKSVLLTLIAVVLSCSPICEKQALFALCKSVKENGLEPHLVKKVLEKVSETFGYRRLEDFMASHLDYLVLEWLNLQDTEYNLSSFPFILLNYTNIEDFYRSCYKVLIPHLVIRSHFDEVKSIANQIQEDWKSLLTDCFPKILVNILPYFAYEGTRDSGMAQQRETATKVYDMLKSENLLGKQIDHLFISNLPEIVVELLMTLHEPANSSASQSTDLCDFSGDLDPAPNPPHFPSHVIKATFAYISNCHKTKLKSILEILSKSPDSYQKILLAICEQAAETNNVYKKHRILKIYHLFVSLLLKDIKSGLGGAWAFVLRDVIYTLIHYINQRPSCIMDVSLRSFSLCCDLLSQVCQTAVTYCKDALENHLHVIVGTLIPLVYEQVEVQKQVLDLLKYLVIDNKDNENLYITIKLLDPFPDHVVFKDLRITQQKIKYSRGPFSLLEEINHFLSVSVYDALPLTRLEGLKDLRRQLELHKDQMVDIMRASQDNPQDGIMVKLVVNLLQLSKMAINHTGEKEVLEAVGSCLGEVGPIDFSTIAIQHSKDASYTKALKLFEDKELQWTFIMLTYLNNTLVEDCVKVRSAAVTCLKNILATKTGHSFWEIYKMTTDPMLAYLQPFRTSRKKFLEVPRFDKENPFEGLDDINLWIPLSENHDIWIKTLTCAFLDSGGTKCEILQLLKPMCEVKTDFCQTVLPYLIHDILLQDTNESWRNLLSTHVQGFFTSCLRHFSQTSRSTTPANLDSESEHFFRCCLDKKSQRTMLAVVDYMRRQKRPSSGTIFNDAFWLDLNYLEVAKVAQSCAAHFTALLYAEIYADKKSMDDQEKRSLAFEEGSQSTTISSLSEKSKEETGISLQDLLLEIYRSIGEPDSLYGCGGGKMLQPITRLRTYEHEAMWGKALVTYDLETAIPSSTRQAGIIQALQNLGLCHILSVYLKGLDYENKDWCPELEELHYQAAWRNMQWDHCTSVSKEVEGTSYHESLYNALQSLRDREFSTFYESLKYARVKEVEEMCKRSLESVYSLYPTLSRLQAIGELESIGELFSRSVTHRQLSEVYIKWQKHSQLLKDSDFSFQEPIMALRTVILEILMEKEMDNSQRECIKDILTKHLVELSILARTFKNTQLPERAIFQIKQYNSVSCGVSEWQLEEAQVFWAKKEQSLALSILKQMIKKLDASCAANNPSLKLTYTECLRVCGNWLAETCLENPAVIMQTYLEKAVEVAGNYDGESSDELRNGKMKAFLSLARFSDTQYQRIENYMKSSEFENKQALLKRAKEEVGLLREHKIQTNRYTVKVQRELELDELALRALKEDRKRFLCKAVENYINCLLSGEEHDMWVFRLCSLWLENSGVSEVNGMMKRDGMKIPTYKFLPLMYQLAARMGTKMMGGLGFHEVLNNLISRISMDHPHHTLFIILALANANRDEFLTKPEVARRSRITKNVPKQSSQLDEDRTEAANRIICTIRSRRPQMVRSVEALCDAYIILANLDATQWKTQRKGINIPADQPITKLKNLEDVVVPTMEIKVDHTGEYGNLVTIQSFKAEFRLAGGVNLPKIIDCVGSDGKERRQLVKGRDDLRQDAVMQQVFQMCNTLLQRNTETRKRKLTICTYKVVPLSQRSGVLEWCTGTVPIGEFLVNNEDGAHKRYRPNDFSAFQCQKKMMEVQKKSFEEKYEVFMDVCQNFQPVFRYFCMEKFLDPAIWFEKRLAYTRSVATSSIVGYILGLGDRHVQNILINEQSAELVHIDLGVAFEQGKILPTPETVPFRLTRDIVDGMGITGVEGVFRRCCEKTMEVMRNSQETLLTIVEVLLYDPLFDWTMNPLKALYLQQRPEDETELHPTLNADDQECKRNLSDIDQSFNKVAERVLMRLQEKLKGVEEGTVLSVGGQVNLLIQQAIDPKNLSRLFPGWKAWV

HeLa [5] = test: Cell cycle arrest in human HeLa cells assessed as decrease in S-phase at 0.5 to 1 uM after 24 hrs by propidium iodide-staining based flow cytometric analysis; assay type: functional
In short: (§2)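 Cells were seeded at 5 × 10^5 cells/mL. At 24 h after plating they were treated with increasing concentrations for 24 h, washed in PBS, and fixed in ice-cold 70% ethanol for at least 24 h. They were stained with propidium iodide plus RNase A for 30 min at 37 °C and analysed by flow cytometry for phase distribution.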

[6] = target: Serine/threonine-protein kinase mTOR (Homo sapiens, UniProt P42345); test: Inhibition of N-terminal FLAG-tagged recombinant human mTOR (1362 to end residues)
[7] = target: PI3-kinase p110-alpha/p85-alpha (Homo sapiens) (UniProt P27986+P42336); test: Inhibition of full length recombinant human PI3K p110alpha/p85alpha at 1 uM relative to control; assay type: protein-complex assay
In short: (§3)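 Eurofins KinaseProfiler panel with compound at a single 1 μM concentration. ATP at the Km of each kinase. Result is % inhibition, mean of two independent experiments.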

[8] = target: PI3K p110 beta/p85 alpha (Homo sapiens) (UniProt P27986+P42338); test: Inhibition of full length recombinant human PI3K p110beta/p85alpha at 1 uM relative to control; assay type: protein-complex assay; in short: as §3
Chain of PI3K p110 beta/p85 alpha (Homo sapiens) (P27986 2-724 limits assumed): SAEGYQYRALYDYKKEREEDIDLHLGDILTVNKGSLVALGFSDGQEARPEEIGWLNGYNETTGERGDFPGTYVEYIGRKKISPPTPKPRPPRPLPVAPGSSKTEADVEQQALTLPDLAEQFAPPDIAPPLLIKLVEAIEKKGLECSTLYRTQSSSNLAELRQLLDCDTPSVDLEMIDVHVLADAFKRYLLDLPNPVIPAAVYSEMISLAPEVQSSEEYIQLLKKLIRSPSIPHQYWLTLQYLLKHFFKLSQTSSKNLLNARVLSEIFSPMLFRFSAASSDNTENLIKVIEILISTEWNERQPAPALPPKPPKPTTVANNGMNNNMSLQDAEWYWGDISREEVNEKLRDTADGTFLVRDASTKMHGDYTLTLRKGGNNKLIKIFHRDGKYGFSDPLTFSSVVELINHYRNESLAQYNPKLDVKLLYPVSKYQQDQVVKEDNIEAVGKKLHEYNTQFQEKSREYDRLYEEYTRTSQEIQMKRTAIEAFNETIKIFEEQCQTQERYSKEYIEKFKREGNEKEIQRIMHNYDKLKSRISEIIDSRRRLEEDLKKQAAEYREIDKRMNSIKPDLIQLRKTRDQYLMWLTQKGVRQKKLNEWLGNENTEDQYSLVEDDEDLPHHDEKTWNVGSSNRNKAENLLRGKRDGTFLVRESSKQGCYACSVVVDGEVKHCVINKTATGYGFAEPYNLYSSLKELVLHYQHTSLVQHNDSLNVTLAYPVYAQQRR
Chain of PI3K p110 beta/p85 alpha (Homo sapiens) (P42338 whole entry partner): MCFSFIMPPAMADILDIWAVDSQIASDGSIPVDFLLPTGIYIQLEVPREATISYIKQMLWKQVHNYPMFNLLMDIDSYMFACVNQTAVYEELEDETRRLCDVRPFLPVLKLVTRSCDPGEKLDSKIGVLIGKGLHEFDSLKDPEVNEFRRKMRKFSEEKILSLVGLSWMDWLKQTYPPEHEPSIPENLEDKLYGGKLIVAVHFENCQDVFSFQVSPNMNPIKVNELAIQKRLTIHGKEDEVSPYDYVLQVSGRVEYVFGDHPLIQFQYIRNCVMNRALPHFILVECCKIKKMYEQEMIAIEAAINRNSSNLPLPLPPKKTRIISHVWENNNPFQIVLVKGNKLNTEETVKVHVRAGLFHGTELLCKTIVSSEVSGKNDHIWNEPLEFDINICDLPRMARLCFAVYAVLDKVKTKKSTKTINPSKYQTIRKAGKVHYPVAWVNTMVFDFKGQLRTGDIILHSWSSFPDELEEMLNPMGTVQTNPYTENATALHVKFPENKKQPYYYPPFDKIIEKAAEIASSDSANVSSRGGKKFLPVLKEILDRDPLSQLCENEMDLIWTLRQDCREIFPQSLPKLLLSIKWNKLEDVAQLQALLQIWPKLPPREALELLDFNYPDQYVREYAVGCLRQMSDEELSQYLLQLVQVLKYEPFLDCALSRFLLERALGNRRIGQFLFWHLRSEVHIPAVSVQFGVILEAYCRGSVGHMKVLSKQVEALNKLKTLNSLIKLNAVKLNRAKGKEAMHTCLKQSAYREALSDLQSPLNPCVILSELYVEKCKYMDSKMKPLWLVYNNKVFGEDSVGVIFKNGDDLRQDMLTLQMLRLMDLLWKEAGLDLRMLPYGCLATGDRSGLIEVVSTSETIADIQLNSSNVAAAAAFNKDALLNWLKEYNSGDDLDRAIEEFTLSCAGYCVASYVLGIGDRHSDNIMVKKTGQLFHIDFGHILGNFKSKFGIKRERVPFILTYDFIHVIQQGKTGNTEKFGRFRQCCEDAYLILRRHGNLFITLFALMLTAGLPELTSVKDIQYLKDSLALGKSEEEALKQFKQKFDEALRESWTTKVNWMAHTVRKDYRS

Homo sapiens [9] = organism: Homo sapiens; test: Inhibition of mTORC1 in human T47D cells assessed as reduction in S6 phosphorylation at Ser 240/244 residues at 0.25 to 0.5 uM by Western blot analysis; assay type: cell-based; in short: as §1
Homo sapiens [10] = organism: Homo sapiens; test: Inhibition of mTORC2 in human SiHa cells assessed as reduction in AKT phosphorylation at Ser473 residues at 0.25 to 0.5 uM by Western blot analysis; assay type: cell-based
In short: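 Cells exposed to a range of compound concentrations; whole-cell lysates immunoblotted for phospho-AKT (Ser473) as the mTORC2 readout, alongside S6 and 4E-BP1 phosphorylation for mTORC1. Membranes blocked in 5% skim milk, primary antibodies overnight at 4 °C, peroxidase-conjugated anti-mouse or anti-rabbit IgG secondary, ECL detection. Rapamycin as comparator.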

[11] = system: PI3-kinase p110-alpha/p85-alpha (Homo sapiens), P27986+P42336 [H1047R]; test: Inhibition of full length recombinant human p85alpha/PI3K p110alpha H1047R mutant at 1 uM relative to control; in short: as §3
[12] = MRT (0 to infinity) in Sprague-Dawley rat at 20 mg/kg, iv administered as single dose by HPLC analysis; assay type: ADME, organism-based; conditions: in vivo
In short: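 Rats fasted overnight, then given a single 20 mg/kg dose either iv or po. Blood collected and centrifuged immediately to obtain plasma. Plasma drug levels measured by HPLC, and pharmacokinetic parameters derived from both routes.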

MDA-MB-231 = test: Cell cycle arrest in human MDA-MB-231 cells assessed as decrease in S-phase at 0.25 to 0.5 uM after 24 hrs by propidium iodide-staining based flow cytometric analysis; assay type: functional; in short: as §2
Rattus norvegicus = test: Apparent volume of distribution at steady state in Sprague-Dawley rat at 20 mg/kg, po administered as single dose by HPLC analysis; assay type: ADME, organism-based; conditions: in vivo
In short: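 Rats fasted overnight, then given one 20 mg/kg dose either iv or po. Blood was collected and centrifuged at once to obtain plasma. Plasma drug levels were measured by HPLC, and PK parameters were derived from the concentration-time data.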

Homo sapiens [13] = organism: Homo sapiens; test: Inhibition of mTORC1 in human MCF7 cells assessed as reduction in 4E-BP1 phosphorylation at Ser65 residues at 0.25 to 0.5 uM by Western blot analysis; assay type: cell-based; in short: as §1
MCF7 [14] = test: Growth inhibition of human MCF7 cells after 72 hrs by CCK8 assay; assay type: functional, cell-based; conditions: MCF7, 72 h
In short: (§4)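 Cells were seeded at 2000–3000 per well and grown 24 h in serum-containing medium. They were then exposed to serially diluted compound for 72 h at 37 °C, 5% CO2. CCK8 reagent was added for 1–4 h and absorbance read at 450 nm. Inhibition = (AC − AS)/(AC − Ab) × 100%. IC50 is the average of at least three independent determinations.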

[15] = system: PI3-kinase p110-alpha/p85-alpha (Homo sapiens), P27986+P42336 [E542K]; test: Inhibition of full length recombinant human p85alpha/PI3K p110alpha E542K mutant at 1 uM relative to control; in short: as §3
MCF7 [16] = test: Induction of autophagy in human MCF7 cells assessed as increase in LC3-2 level at 0.25 to 0.5 uM after 48 hrs by Western blot analysis; assay type: functional, cell-based
In short: (§5)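 Cells were treated for 48 h (2 days) with varying concentrations. Whole-cell lysates were immunoblotted for LC3B-II with β-actin as the internal control. Membranes were blocked in 5% skim milk, incubated with primary antibody overnight at 4 °C, then with peroxidase-conjugated secondary, and developed by ECL.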

SK-OV-3 = test: Growth inhibition of human SKOV3 cells after 72 hrs by CCK8 assay; assay type: functional, cell-based; conditions: SK-OV-3, 72 h; in short: as §4
NCI-H460 = test: Growth inhibition of human H460 cells after 72 hrs by CCK8 assay; assay type: functional, cell-based; conditions: NCI-H460, 72 h; in short: as §4
T47D [17] = test: Antitumor activity against human T47D cells xenografted in BALB/c nude mouse assessed as decrease in tumor growth administered via oral gavage after 3 weeks; assay type: functional, cell-based
MCF7 [18] = test: Cell cycle arrest in human MCF7 cells assessed as accumulation at G0/G1 phase at 0.25 to 0.5 uM after 24 hrs by propidium iodide-staining based flow cytometric analysis; assay type: functional; in short: as §2
HeLa [19] = test: Induction of autophagy in human HeLa cells assessed as increase in LC3-2 level at 1 to 2 uM after 48 hrs by Western blot analysis; assay type: functional, cell-based; in short: as §5
HeLa [20] = test: Inhibition of mTORC1 in human HeLa cells assessed as reduction in 4E-BP1 phosphorylation at Ser65 residues at 0.5 to 1 uM by Western blot analysis; assay type: cell-based; in short: as §1

pIC50 [4]: 7.21
pIC50 [6]: 8.15
inhibition [7]: 10%
inhibition [8]: 7%
inhibition [11]: 2%
MRT inf [12]: 11.6 h
Vdss(app) (Rattus norvegicus): 21.79 L/kg
pIC50 (MCF7 [14]): 6.99
inhibition [15]: 11%
pIC50 (SK-OV-3): 5.73
pIC50 (NCI-H460): 5.75
Structure (SMILES): N#CCN1CCC(n2c(=O)cnc3cnc4ccc(-c5ccc(N)nc5)cc4c32)CC1
inhibition (Homo sapiens [1]): Active
inhibition in vivo at 15 mg/kg (T47D [2]): 63.2%
Activity (HeLa [3]): Dose-dependent effect
Activity (HeLa [5]): Active
inhibition (Homo sapiens [9]): Active
inhibition (Homo sapiens [10]): Active
Activity (MDA-MB-231): Active
inhibition (Homo sapiens [13]): Active
Activity (MCF7 [16]): Active
TGI (T47D [17]): Dose-dependent effect
Activity (MCF7 [18]): Active
Activity (HeLa [19]): Active
inhibition (HeLa [20]): Active
